Measurements taken from ChEMBL document CHEMBL4689842, “EUbOPEN Chemogenomics Library wave 1” (2021).
Values joined by “and” are separate entries in the source; they are usually repeats but may differ in a detail not shown here. Equal values may be shown once.

Test system: U2OS
Assay: Multiplex assay against U2OS
Assay type: toxicity, cell-based
Settings: human, 10 µM, compound concentration 10 uM
Outline: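 Imaging took place on a CQ1 microscope at 37°C and 5% CO2 once compound had been added to live cells stained at seeding with Hoechst33342, BioTracker Green Microtubule Cytoskeleton Dye, MitoTracker Red and Annexin V Alexa Fluor 680. CellPathfinder machine-learning gating classed cells as Hoechst high-intensity objects or normal cells, classed normal cells as having healthy, pyknosed or fragmented nuclei, and classed pyknosed cells as mitotic or apoptotic. Tubulin, mitochondrial-mass and membrane-permeability phenotypes are per cents of the healthy-nucleus cells.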

Question: Which “Population Apoptotic (%)” value (12 h, replicate 1) does the source give for `CN(C)c1ncnc(-c2ccc3nc(Nc4cc(CN5CCN(C(=O)CC(F)(F)F)CC5)ccn4)[nH]c3c2)c1Cl` [BAY-440] here?
Answer: Its value is 23%.

Question: What about the “Population Fragmented Nuclei (%)” value (12 h, replicate 1) of the same molecule?
Answer: Its value is 5%.

Question: What about the “Population Healthy Nuclei (%)” value (12 h, replicate 1) of the same molecule?
Answer: Its value is 88% and 91%.

Question: And the “Population Hoechst High Intensity Objects (%)” value (12 h, replicate 1)?
Answer: The value was 3% and 1%.

Question: And the “Population Mitochondria Different-Phenotype (%)” value (12 h, replicate 1)?
Answer: Its value is 32% and 17%.

Question: What about the “Population Mitotic Cells (%)” value (12 h, replicate 1) of the same molecule?
Answer: Its value is 76%.

Question: And the “Population Normal (%)” value (12 h, replicate 1)?
Answer: The value was 96% and 98%.

Question: What about the “Population Pyknosed Nuclei (%)” value (12 h, replicate 1) of the same molecule?
Answer: The value was 6% and 3%.

Question: And the “Total Cell Count” value (12 h, replicate 1)?
Answer: Its value is 204 and 178.

Question: And the “Population Fragmented Nuclei (%)” value (12 h, replicate 2)?
Answer: Its value is 10% and 7%.

Question: What about the “Population Healthy Nuclei (%)” value (12 h, replicate 2) of the same molecule?
Answer: Its value is 83% and 90%.

Question: What about the “Population Hoechst High Intensity Objects (%)” value (12 h, replicate 2) of the same molecule?
Answer: Its value is 8%.

Question: What about the “Population Mitochondria Different-Phenotype (%)” value (12 h, replicate 2) of the same molecule?
Answer: The value was 38% and 19%.

Question: And the “Population Mitotic Cells (%)” value (12 h, replicate 2)?
Answer: The value was 66% and 100%.

Question: What about the “Population Normal (%)” value (12 h, replicate 2) of the same molecule?
Answer: Its value is 91%.

Question: What about the “Population Pyknosed Nuclei (%)” value (12 h, replicate 2) of the same molecule?
Answer: Its value is 1%.

Question: What about the “Total Cell Count” value (12 h, replicate 2) of the same molecule?
Answer: The value was 103 and 116.

Question: What about the “Population Apoptotic (%)” value (24 h, replicate 1) of the same molecule?
Answer: Its value is 37% and 26%.

Question: And the “Population Fragmented Nuclei (%)” value (24 h, replicate 1)?
Answer: Its value is 7% and 2%.

Question: And the “Population Healthy Nuclei (%)” value (24 h, replicate 1)?
Answer: The value was 81% and 89%.

Question: And the “Population Hoechst High Intensity Objects (%)” value (24 h, replicate 1)?
Answer: The value was 3% and 2%.

Question: What about the “Population Mitotic Cells (%)” value (24 h, replicate 1) of the same molecule?
Answer: The value was 62% and 73%.

Question: And the “Population Normal (%)” value (24 h, replicate 1)?
Answer: Its value is 96% and 97%.

Question: What about the “Population Pyknosed Nuclei (%)” value (24 h, replicate 1) of the same molecule?
Answer: The value was 8%.

Question: And the “Total Cell Count” value (24 h, replicate 1)?
Answer: Its value is 221 and 230.

Question: And the “Population Fragmented Nuclei (%)” value (24 h, replicate 2)?
Answer: Its value is 8% and 3%.

Question: What about the “Population Healthy Nuclei (%)” value (24 h, replicate 2) of the same molecule?
Answer: The value was 79% and 95%.

Question: And the “Population Hoechst High Intensity Objects (%)” value (24 h, replicate 2)?
Answer: Its value is 6% and 8%.

Question: What about the “Population Mitochondria Different-Phenotype (%)” value (24 h, replicate 2) of the same molecule?
Answer: Its value is 50% and 33%.

Question: And the “Population Mitotic Cells (%)” value (24 h, replicate 2)?
Answer: Its value is 50% and 100%.

Question: And the “Population Normal (%)” value (24 h, replicate 2)?
Answer: Its value is 93% and 91%.

Question: What about the “Population Pyknosed Nuclei (%)” value (24 h, replicate 2) of the same molecule?
Answer: The value was 11% and 1%.

Question: What about the “Total Cell Count” value (24 h, replicate 2) of the same molecule?
Answer: The value was 108 and 135.
